Experimental data reported in ChEMBL document CHEMBL4145448, “Broad activity of diphenyleneiodonium analogues against Mycobacterium tuberculosis, malaria parasites and bacterial pathogens” (Eur J Med Chem, 2018).

Columns and labels:
[1] = Selectivity index, ratio of CC50 for human HepG2 cells in presence of 1% FBS to MIC for Acinetobacter baumannii isolate 07AC-336; format: toxicity; conditions: read-out: Selectivity Index
[2] = Selectivity index, ratio of CC50 for human HepG2 cells in presence of 1% FBS to MIC for Acinetobacter baumannii isolate 246-01-C; format: toxicity; conditions: read-out: Selectivity Index
Acinetobacter baumannii [3] = assay: Antibacterial activity against Acinetobacter baumannii isolate 07AC-336 after 18 hrs by broth microdilution method; format: functional; conditions: isolate 07AC-336, 18 h
Method in brief: (§1)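 Broth microdilution per CLSI in cation-adjusted Mueller-Hinton broth. 100 µL inoculum (~10^6 cfu/mL in CaMHB) mixed with 100 µL CaMHB containing compound, 0 to 128 µM. Incubated 18 h at 37 °C. MIC taken as the lowest concentration with no visible growth. Polymyxin B served as positive control. Isolates were stored at -80 °C in tryptone soy broth with 20% glycerol.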

Acinetobacter baumannii [4] = assay: Antibacterial activity against Acinetobacter baumannii isolate 246-01-C after 18 hrs by broth microdilution method; format: functional; method in brief: as §1
[5] = Selectivity index, ratio of CC50 for human HepG2 cells in presence of 1% FBS to MIC for Pseudomonas aeruginosa isolate 912; format: toxicity; conditions: read-out: Selectivity Index
Method in brief: (§2)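 Selectivity index is CC50 (1% FBS) divided by MIC. […] They then got compound at 300 to 0.14 µM (3-fold steps) for 24 h at 37 °C, 5% CO2. Resazurin (10 µM, 2 h) was read at ex/em 560/590 in duplicate wells. For MIC, CLSI broth microdilution was run in CaMHB with ~10^6 cfu/mL inoculum and 0–128 µM compound.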

[6] = Selectivity index, ratio of CC50 for human HepG2 cells in presence of 1% FBS to MIC for Pseudomonas aeruginosa isolate M146201; format: toxicity; conditions: read-out: Selectivity Index; method in brief: as §2
[7] = Selectivity index, ratio of CC50 for human HepG2 cells in presence of 1% FBS to MIC for Acinetobacter baumannii ATCC 17978 col10; format: toxicity; conditions: read-out: Selectivity Index
Staphylococcus aureus [8] = assay: Antibacterial activity against vancomycin-intermediate Staphylococcus aureus ATCC 700698 after 18 hrs by broth microdilution method; format: functional; conditions: ATCC 700698, 18 h; method in brief: as §1
[9] = Selectivity index, ratio of CC50 for human HepG2 cells in presence of 1% FBS to MIC for Escherichia coli N2381; format: toxicity; conditions: read-out: Selectivity Index
Acinetobacter baumannii [10] = assay: Antibacterial activity against Acinetobacter baumannii ATCC 19606 col10 after 18 hrs by broth microdilution method; format: functional; conditions: ATCC 19606 = CIP 70.34 = JCM 6841 col10, 18 h; method in brief: as §1
Enterococcus faecium = assay: Antibacterial activity against vancomycin-resistant Enterococcus faecium ATCC 700221 after 18 hrs by broth microdilution method; format: functional; conditions: ATCC 700221, 18 h; method in brief: as §1
[11] = Selectivity index, ratio of CC50 for human HepG2 cells in presence of 1% FBS to MIC for Mycobacterium tuberculosis H37Rv ATCC 25618; format: toxicity; conditions: read-out: Selectivity Index
[12] = Selectivity index, ratio of CC50 for human HepG2 cells in presence of 1% FBS to MIC for vancomycin-intermediate Staphylococcus aureus ATCC 700698; format: toxicity; conditions: read-out: Selectivity Index; method in brief: as §2
[13] = Selectivity index, ratio of CC50 for human HepG2 cells in presence of 1% FBS to MIC for Pseudomonas aeruginosa QLD PSA 1; format: toxicity; conditions: read-out: Selectivity Index; method in brief: as §2
[14] = Selectivity index, ratio of CC50 for human HepG2 cells in presence of 1% FBS to MIC for Klebsiella pneumoniae isolate 1; format: toxicity; conditions: read-out: Selectivity Index
Escherichia coli = assay: Antibacterial activity against Escherichia coli N4149 after 18 hrs by broth microdilution method; format: functional; conditions: N4149, 18 h; method in brief: as §1
[15] = Selectivity index, ratio of CC50 for human HepG2 cells in presence of 1% FBS to MIC for vancomycin-resistant Staphylococcus aureus ATCC 700699; format: toxicity; conditions: read-out: Selectivity Index; method in brief: as §2
[16] = Selectivity index, ratio of CC50 for human HepG2 cells in presence of 1% FBS to MIC for Klebsiella pneumoniae isolate M320445; format: toxicity; conditions: read-out: Selectivity Index
[17] = Selectivity index, ratio of CC50 for human HepG2 cells in presence of 1% FBS to MIC for Escherichia coli N11281; format: toxicity; conditions: read-out: Selectivity Index
[18] = Selectivity index, ratio of CC50 for human HepG2 cells in presence of 1% FBS to MIC for Acinetobacter baumannii ATCC 17978; format: toxicity; conditions: read-out: Selectivity Index
[19] = Selectivity index, ratio of CC50 for human HepG2 cells in presence of 1% FBS to IC50 for CQ-sensitive GFP-fused Plasmodium falciparum D10; format: toxicity; conditions: read-out: Ratio IC50
Klebsiella pneumoniae [20] = assay: Antibacterial activity against Klebsiella pneumoniae isolate 1 after 18 hrs by broth microdilution method; format: functional; conditions: isolate 1, 18 h; method in brief: as §1
Staphylococcus aureus [21] = assay: Antibacterial activity against vancomycin-resistant Staphylococcus aureus ATCC 700699 after 18 hrs by broth microdilution method; format: functional; conditions: ATCC 700699, 18 h; method in brief: as §1
Staphylococcus aureus [22] = assay: Antibacterial activity against methicillin-resistant Staphylococcus aureus ATCC 43300 after 18 hrs by broth microdilution method; format: functional; conditions: ATCC 43300, 18 h; method in brief: as §1
[23] = Selectivity index, ratio of CC50 for human HepG2 cells in presence of 1% FBS to MIC for Klebsiella pneumoniae isolate 224-11-C; format: toxicity; conditions: read-out: Selectivity Index
Klebsiella pneumoniae [24] = assay: Antibacterial activity against Klebsiella pneumoniae isolate 224-11-C after 18 hrs by broth microdilution method; format: functional; method in brief: as §1
[25] = Selectivity index, ratio of CC50 for human HepG2 cells in presence of 1% FBS to MIC for Klebsiella pneumoniae isolate 248-33-D; format: toxicity; conditions: read-out: Selectivity Index
[26] = Selectivity index, ratio of CC50 for human HepG2 cells in presence of 1% FBS to MIC for Acinetobacter baumannii ATCC 19606; format: toxicity; conditions: read-out: Selectivity Index
[27] = Selectivity index, ratio of CC50 for human HepG2 cells in presence of 1% FBS to MIC for Pseudomonas aeruginosa ATCC 27853; format: toxicity; conditions: read-out: Selectivity Index; method in brief: as §2
Pseudomonas aeruginosa [28] = assay: Antibacterial activity against Pseudomonas aeruginosa isolate 19147nm after 18 hrs by broth microdilution method; format: functional; method in brief: as §1
[29] = Selectivity index, ratio of CC50 for human HepG2 cells in presence of 1% FBS to MIC for Escherichia coli N4149; format: toxicity; conditions: read-out: Selectivity Index
Pseudomonas aeruginosa [30] = assay: Antibacterial activity against Pseudomonas aeruginosa isolate 912 after 18 hrs by broth microdilution method; format: functional; conditions: isolate 912, 18 h; method in brief: as §1
[31] = Selectivity index, ratio of CC50 for human HepG2 cells in presence of 1% FBS to MIC for vancomycin-resistant Enterococcus faecium ATCC 700221; format: toxicity; conditions: read-out: Selectivity Index; method in brief: as §2
Pseudomonas aeruginosa [32] = assay: Antibacterial activity against Pseudomonas aeruginosa isolate 18878B klon 1 after 18 hrs by broth microdilution method; format: functional; conditions: isolate 18878B klon 1, 18 h; method in brief: as §1

Compound | selectivity ratio [1] | selectivity ratio [2] | MIC (Acinetobacter baumannii [3]) [µM] | MIC (Acinetobacter baumannii [4]) [µM] | selectivity ratio [5] | selectivity ratio [6] | selectivity ratio [7] | MIC (Staphylococcus aureus [8]) [µM] | selectivity ratio [9] | MIC (Acinetobacter baumannii [10]) [µM] | MIC (Enterococcus faecium) [µM] | selectivity ratio [11] | selectivity ratio [12] | selectivity ratio [13] | selectivity ratio [14] | MIC (Escherichia coli) [µM] | selectivity ratio [15] | selectivity ratio [16] | selectivity ratio [17] | selectivity ratio [18] | also measured
c1ccc2c(c1)[I+]c1c-2ccc2ccccc12 | 0.09 | 0.17 | 8.4 | 4.2 | 0.34 | 0.09 | 1.4 | 4.2 | 0.09 | 1.1 | 1.1 | 2.4 | 0.17 | 0.17 | 0.02 | 34 | 0.17 | 0.04 | 0.04 | 0.69 | selectivity ratio [19]: 5.8; MIC (Klebsiella pneumoniae [20]): 34 µM; MIC (Staphylococcus aureus [21]): 4.2 µM; MIC (Staphylococcus aureus [22]): 2.1 µM; selectivity ratio [23]: 0.02; MIC (Klebsiella pneumoniae [24]): 34 µM; selectivity ratio [25]: 0.02; selectivity ratio [26]: 0.17; selectivity ratio [27]: 0.09; MIC (Pseudomonas aeruginosa [28]): 2.1 µM; selectivity ratio [29]: 0.02; MIC (Pseudomonas aeruginosa [30]): 2.1 µM; selectivity ratio [31]: 0.69; MIC (Pseudomonas aeruginosa [32]): 2.1 µM
Fc1ccc2c(c1)[I+]c1ccccc1-2 | 0.66 | 2.6 | 8.9 | 4.5 | 5.3 | 2.6 | 11 | 8.9 | 0.08 | 2.2 | 2.2 | 20 | 0.66 | 0.66 | 0.08 | 18 | 0.66 | 0.16 | 0.08 | 5.3 | selectivity ratio [19]: 105; MIC (Klebsiella pneumoniae [20]): 72 µM; MIC (Staphylococcus aureus [21]): 8.9 µM; MIC (Staphylococcus aureus [22]): 2.2 µM; selectivity ratio [23]: 0.08; MIC (Klebsiella pneumoniae [24]): 72 µM; selectivity ratio [25]: 0.16; selectivity ratio [26]: 2.6; selectivity ratio [27]: 0.66; MIC (Pseudomonas aeruginosa [28]): 0.56 µM; selectivity ratio [29]: 0.08; MIC (Pseudomonas aeruginosa [30]): 1.1 µM; selectivity ratio [31]: 2.6; MIC (Pseudomonas aeruginosa [32]): 1.1 µM
N#Cc1ccc2c(c1)[I+]c1ccccc1-2 | > 0.05 | 0.19 | > 71 | 18 | 0.75 | 0.19 | 1.5 | 8.8 | 0.05 | 2.2 | 2.2 | 12 | 0.37 | 0.37 | > 0.05 | 71 | 0.37 | 0.09 | 0.05 | 0.75 | selectivity ratio [19]: 62; MIC (Klebsiella pneumoniae [20]): > 71 µM; MIC (Staphylococcus aureus [21]): 8.8 µM; MIC (Staphylococcus aureus [22]): 4.4 µM; selectivity ratio [23]: > 0.05; MIC (Klebsiella pneumoniae [24]): > 71 µM; selectivity ratio [25]: > 0.05; selectivity ratio [26]: 0.19; selectivity ratio [27]: 0.09; MIC (Pseudomonas aeruginosa [28]): 2.2 µM; selectivity ratio [29]: 0.05; MIC (Pseudomonas aeruginosa [30]): 4.4 µM; selectivity ratio [31]: 1.5; MIC (Pseudomonas aeruginosa [32]): 4.4 µM
Clc1ccc2c(c1)[I+]c1ccccc1-2 | 0.51 | 0.51 | 2.2 | 2.2 | 1 | 0.51 | < 4.1 | 2.2 | 0.13 | 1.1 | 1.1 | 3.9 | 0.51 | 0.51 | 0.06 | 8.7 | 0.51 | 0.13 | 0.26 | 2 | selectivity ratio [19]: 15; MIC (Klebsiella pneumoniae [20]): 17 µM; MIC (Staphylococcus aureus [21]): 2.2 µM; MIC (Staphylococcus aureus [22]): 2.2 µM; selectivity ratio [23]: 0.06; MIC (Klebsiella pneumoniae [24]): 17 µM; selectivity ratio [25]: 0.06; selectivity ratio [26]: 0.51; selectivity ratio [27]: 0.13; MIC (Pseudomonas aeruginosa [28]): 0.54 µM; selectivity ratio [29]: 0.13; MIC (Pseudomonas aeruginosa [30]): 1.1 µM; selectivity ratio [31]: 1; MIC (Pseudomonas aeruginosa [32]): 0.54 µM
